We go through 1 substance from paper PMC9310269 (Journal for Immunotherapy of Cancer, 2022).

For the assay, the system named is MC38-hPD-L1 tumors. Description: MC38-hPD-L1 tumor model in humanized PD-1 mice. The following applies: 10 mg/kg i.p.; p<0.001. Format: in vivo, mouse. Put shortly: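 Male C57BL/6N humanized PD-1 mice receive 1×10^6 MC38-hPD-L1 cells s.c. in the right flank. At day 12 (~60 mm3) they are randomized into 3 groups (N=6). Dosing is 10 mg/kg i.p. daily for 10 doses, or atezolizumab 10 mg/kg i.p. three times weekly, both over days 12–22. Tumour (X2Y0.5, caliper) and body weight are measured every 3 days. At day 30, tumours are enzymatically digested and analysed by flow cytometry.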

On to “atezolizumab: clinically relevant anti-PD-L1 antibody control in vivo”, for which the tumor growth inhibition entry was “significant”.
